Laboratory results: ChEMBL document CHEMBL1165886, “Synthesis, anticonvulsant and toxicity screening of newer pyrimidine semicarbazone derivatives” (Eur J Med Chem, 2010)
Activity calls are given as the source filed them. The calls are words filed in the database; no cut-off is given here.

How the values were obtained:
[1] = tested on: Mus musculus; experiment: Anticonvulsant activity in ip dosed Albino mouse assessed as protection against maximal electric shock-induced seizure after 4 hrs; type: functional
Procedure, shortened: (§1)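 Mice given test compound i.p. in polyethylene glycol at 30, 100 and 300 mg/kg; corneal electrodes delivered 50 mA, 60 Hz for 0.25 s at 0.5 h and 4.0 h after dosing. Protection scored as abolition of hind limb tonic extension.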

[2] = tested on: Mus musculus; experiment: Anticonvulsant activity in Albino mouse assessed as protection against maximal electric shock-induced seizure at 300 mg/kg, ip after 0.5 hrs; type: functional, organism-based; design: dose 300 mg/kg; procedure, shortened: as §1
[3] = tested on: Mus musculus; experiment: Anticonvulsant activity in Albino mouse assessed as protection against scPTZ-induced seizure at 300 mg/kg, ip after 0.5 hrs; type: functional, organism-based; design: dose 300 mg/kg
Procedure, shortened: (§2)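 Test compound given i.p. in polyethylene glycol at 30, 100 and 300 mg/kg. Pentylenetetrazole 75 mg/kg, as a 0.5% solution, injected subcutaneously in the posterior midline. Animals examined 0.5 h and 4 h after dosing. Value is the minimum dose active in half or more of the mice; dash means no activity at maximum dose.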

[4] = tested on: Mus musculus; experiment: Anticonvulsant activity in Albino mouse assessed as protection against scPTZ-induced seizure at 300 mg/kg, ip after 4 hrs; type: functional, organism-based; design: dose 300 mg/kg; procedure, shortened: as §2
[5] = tested on: Mus musculus; experiment: Anticonvulsant activity in ip dosed Albino mouse assessed as protection against maximal electric shock-induced seizure after 0.5 hrs; type: functional; procedure, shortened: as §1
[6] = Neurotoxicity in ip dosed Albino mouse assessed as minimal motor impairment after 0.5 hrs by rotarod test; type: toxicity, organism-based; details: in vivo
Procedure, shortened: (§3)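 Mice pretrained on an accelerating rotorod, 3.2 cm diameter, rotating at 10 rpm. Test compound given i.p. in polyethylene glycol at 30, 100 and 300 mg/kg; examined at 0.5 h and 4 h. Neurotoxicity = inability to hold equilibrium on the rod for at least 1 min in each trial. Minimum dose affecting half or more of mice reported.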

[7] = Neurotoxicity in ip dosed Albino mouse assessed as minimal motor impairment after 4 hrs by rotarod test; type: toxicity, organism-based; details: in vivo; procedure, shortened: as §3
[8] = tested on: Mus musculus; experiment: Anticonvulsant activity in ip dosed Albino mouse assessed as protection against scPTZ-induced seizure after 0.5 hrs; type: functional; procedure, shortened: as §2
[9] = tested on: Mus musculus; experiment: Anticonvulsant activity in ip dosed Albino mouse assessed as protection against scPTZ-induced seizure after 4 hrs; type: functional; procedure, shortened: as §2
[10] = tested on: Mus musculus; experiment: Neurotoxicity in Albino mouse assessed as minimal motor impairment at 300 mg/kg, ip after 0.5 hrs by rotarod test; type: toxicity, organism-based; design: dose 300 mg/kg, route intraperitoneal; details: in vivo; procedure, shortened: as §3
[11] = species: Mus musculus; experiment: Hepatotoxicity in Albino mouse assessed as albumin level measured per 100 mL (RVb =1.45 +/- 0.06 g); type: toxicity, organism-based; details: in vivo
[12] = species: Mus musculus; experiment: Hepatotoxicity in Albino mouse assessed as globulin level measured per 100 mL (RVb = 0.24 +/- 0.03 g); type: toxicity, organism-based; details: in vivo
[13] = species: Mus musculus; experiment: Hepatotoxicity in Albino mouse assessed as total protein level measured per 100 mL (RVb = 1.69 +/- 0.05 g); type: toxicity, organism-based; details: in vivo
[14] = species: Mus musculus; experiment: Hepatotoxicity in Albino mouse assessed as change in alkaline phosphatase level; type: toxicity, organism-based; details: in vivo
Procedure, shortened: (§4)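 Serum alkaline phosphatase, SGOT and SGPT levels measured in treated mice versus control; transaminases estimated by the Reitman–Frankel method. Results given as mean ± SEM.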

[15] = species: Mus musculus; experiment: Hepatotoxicity in Albino mouse assessed as change in SGOT level; type: toxicity, organism-based; details: in vivo; procedure, shortened: as §4
[16] = species: Mus musculus; experiment: Hepatotoxicity in Albino mouse assessed as change in SGPT level; type: toxicity, organism-based; details: in vivo; procedure, shortened: as §4
[17] = tested on: Mus musculus; experiment: Neurotoxicity in Albino mouse assessed as minimal motor impairment at 300 mg/kg, ip after 4 hrs by rotarod test; type: toxicity, organism-based; design: dose 300 mg/kg, route intraperitoneal; details: in vivo; procedure, shortened: as §3
[18] = tested on: Mus musculus; experiment: Anticonvulsant activity in Albino mouse assessed as protection against maximal electric shock-induced seizure at 300 mg/kg, ip after 4 hrs; type: functional, organism-based; design: dose 300 mg/kg; procedure, shortened: as §1

SMILES	ED50 [1] [mg/kg]	Activity [2]	Activity [3]	Activity [4]	ED50 [5] [mg/kg]	TD50 at 0.5 h [6] [mg/kg]	TD50 at 4 h [7] [mg/kg]	ED50 [8] [mg/kg]	ED50 [9] [mg/kg]	further results
COc1ccc(-c2cc(-c3ccc(Cl)cc3)nc(NC(=O)N/N=C\c3ccccc3Cl)n2)c(OC)c1	300	inactive	inactive	inactive	–	–	–	–	–	–
O=C1NC(=O)C(c2ccccc2)(c2ccccc2)N1 [PHENYTOIN]	30	–	inactive	inactive	30	100	100	–	–	–
C/C(=N/NC(=O)Nc1nc(-c2ccc(F)cc2)cc(-c2ccc([N+](=O)[O-])cc2)n1)c1ccc(C)cc1	300	–	–	–	100	–	300	300	300	Activity [10]: Non-toxic
COc1ccc(-c2cc(-c3ccc(Cl)cc3)nc(NC(=O)N/N=C\c3ccccc3[N+](=O)[O-])n2)c(OC)c1	300	inactive	inactive	inactive	–	–	–	–	–	–
COc1ccc(/C(C)=N\NC(=O)Nc2nc(-c3ccc(Cl)cc3)cc(-c3ccc([N+](=O)[O-])cc3)n2)cc1	300	inactive	inactive	inactive	–	–	–	–	–	–
C/C(=N/NC(=O)Nc1nc(-c2ccc(C)cc2)cc(-c2ccc(F)cc2)n1)c1ccc(Cl)cc1	100	–	–	–	30	–	300	100	300	Activity [11]: 1.62 g; Activity [12]: 0.31 g; Activity [13]: 1.93 g; Activity [10]: Non-toxic; Activity [14]: Non-toxic; Activity [15]: Non-toxic; Activity [16]: Non-toxic
C/C(=N/NC(=O)Nc1nc(-c2ccc(C)cc2)cc(-c2ccc(Cl)cc2)n1)c1ccc(Cl)cc1	300	–	–	–	30	–	–	300	300	Activity [11]: 1.52 g; Activity [12]: 0.19 g; Activity [13]: 1.71 g; Activity [10]: Non-toxic; Activity [17]: Non-toxic; Activity [14]: Non-toxic; Activity [15]: Non-toxic; Activity [16]: Non-toxic
COc1ccc(-c2cc(-c3ccc(F)cc3)nc(NC(=O)N/N=C\c3ccc([N+](=O)[O-])cc3)n2)cc1OC	300	–	–	inactive	100	–	300	300	–	Activity [10]: Non-toxic
COc1ccc(/C(C)=N\NC(=O)Nc2nc(-c3ccc(F)cc3)cc(-c3ccc([N+](=O)[O-])cc3)n2)cc1	–	–	–	–	100	300	–	100	300	Activity [18]: inactive; Activity [17]: Non-toxic
COc1ccc(-c2cc(-c3ccc(F)cc3)nc(NC(=O)N/N=C\c3ccccc3Cl)n2)c(OC)c1	300	inactive	inactive	inactive	–	–	–	–	–	–
COc1ccc(-c2cc(-c3ccc(F)cc3)nc(NC(=O)N/N=C\c3cccc(Cl)c3)n2)cc1OC	300	–	inactive	inactive	300	–	–	–	–	–
COc1ccc(-c2cc(-c3ccc(Cl)cc3)nc(NC(=O)N/N=C(/C)c3ccccc3Cl)n2)cc1	–	inactive	inactive	–	–	–	–	–	300	Activity [18]: inactive
COc1ccc(-c2cc(-c3ccc(F)cc3)nc(NC(=O)N/N=C\c3ccccc3[N+](=O)[O-])n2)c(OC)c1	–	–	inactive	–	300	–	–	–	300	Activity [18]: inactive
CCC1(c2ccccc2)C(=O)NC(=O)NC1=O [PHENOBARBITAL]	30	–	inactive	inactive	100	100	300	–	–	–
COc1ccc(-c2cc(-c3ccc(F)cc3)nc(NC(=O)N/N=C(/C)c3ccc(C)cc3)n2)cc1	100	inactive	–	–	–	100	–	300	–	Activity [17]: Non-toxic
C/C(=N/NC(=O)Nc1nc(-c2ccc(C)cc2)cc(-c2ccc(F)cc2)n1)c1ccc([N+](=O)[O-])cc1	300	–	inactive	–	100	100	100	–	300	–
COc1ccc(-c2cc(-c3ccc(Cl)cc3)nc(NC(=O)N/N=C\c3cccc(Cl)c3)n2)cc1OC	300	–	inactive	–	100	300	300	–	300	–
C/C(=N/NC(=O)Nc1nc(-c2ccc(C)cc2)cc(-c2ccc(Cl)cc2)n1)c1ccc([N+](=O)[O-])cc1	300	–	–	–	100	100	100	300	300	–
COc1ccc(-c2cc(-c3ccc(Cl)cc3)nc(NC(=O)N/N=C(/C)c3ccc(C)cc3)n2)cc1	–	–	inactive	inactive	300	–	–	–	–	Activity [18]: inactive
C/C(=N/NC(=O)Nc1nc(-c2ccc(Cl)cc2)cc(-c2ccc([N+](=O)[O-])cc2)n1)c1ccc(C)cc1	300	–	inactive	–	300	–	–	–	300	–
COc1ccc(-c2cc(-c3ccc(Cl)cc3)nc(NC(=O)N/N=C\c3ccc([N+](=O)[O-])cc3)n2)cc1OC	100	–	–	–	30	–	–	100	100	Activity [11]: 1.74 g; Activity [12]: 0.26 g; Activity [13]: 2 g; Activity [10]: Non-toxic; Activity [17]: Non-toxic; Activity [14]: Non-toxic; Activity [15]: Non-toxic; Activity [16]: Non-toxic
CCC1(C)CC(=O)NC1=O (stereo unspecified) [ETHOSUXIMIDE]	–	inactive	–	–	–	–	–	100	300	Activity [18]: inactive; Activity [10]: Non-toxic; Activity [17]: Non-toxic
